≈ marks a conversion by molar mass, not a printed value.
Assays:
[1] = biological target: T1, Leucine--tRNA ligase, cytoplasmic (Homo sapiens, UniProt Q9P2J5); assay: Inhibition of cytoplasmic LeuRS in human HepG2 cells assessed as reduction in protein synthesis preincubated for 48 hrs followed by L-[14C]leucine addition measured after 3 hrs by liquid scintillation counting analysis; format: cell-based
Method in brief: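 HepG2 cells in DMEM/10% FCS, 3000 cells/well, exposed to compound dilutions (0.5% DMSO final) for 48 h at 37 °C. Medium then replaced with fresh medium containing 0.5 μCi L-[14C]leucine and the same compound levels for 3 h. Cells trypsinised, precipitated in ice-cold 20% TCA, filtered, washed, scintillation counted; curve-fit EC50; mean of at least duplicates.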

[2] = biological target: T1, Leucine--tRNA ligase, cytoplasmic; assay: Inhibition of human N-terminal 6His-tagged cytoplasmic LeuRS expressed in Escherichia coli BL21(DE3) assessed as […] after 20 mins by liquid scintillation counting analysis
Leucine--tRNA ligase = biological target: T2, Leucine--tRNA ligase (Mycobacterium tuberculosis (strain ATCC 25618 / H37Rv), UniProt P9WFV1); assay: Inhibition of Mycobacterium tuberculosis H37Rv N-terminal 6His-tagged LeuRS expressed in Escherichia coli BL21(DE3) assessed as L-[14C]leucine incorporation in to Escherichia coli tRNA after 20 mins by liquid scintillation counting analysis
T2 sequence (P9WFV1 whole entry): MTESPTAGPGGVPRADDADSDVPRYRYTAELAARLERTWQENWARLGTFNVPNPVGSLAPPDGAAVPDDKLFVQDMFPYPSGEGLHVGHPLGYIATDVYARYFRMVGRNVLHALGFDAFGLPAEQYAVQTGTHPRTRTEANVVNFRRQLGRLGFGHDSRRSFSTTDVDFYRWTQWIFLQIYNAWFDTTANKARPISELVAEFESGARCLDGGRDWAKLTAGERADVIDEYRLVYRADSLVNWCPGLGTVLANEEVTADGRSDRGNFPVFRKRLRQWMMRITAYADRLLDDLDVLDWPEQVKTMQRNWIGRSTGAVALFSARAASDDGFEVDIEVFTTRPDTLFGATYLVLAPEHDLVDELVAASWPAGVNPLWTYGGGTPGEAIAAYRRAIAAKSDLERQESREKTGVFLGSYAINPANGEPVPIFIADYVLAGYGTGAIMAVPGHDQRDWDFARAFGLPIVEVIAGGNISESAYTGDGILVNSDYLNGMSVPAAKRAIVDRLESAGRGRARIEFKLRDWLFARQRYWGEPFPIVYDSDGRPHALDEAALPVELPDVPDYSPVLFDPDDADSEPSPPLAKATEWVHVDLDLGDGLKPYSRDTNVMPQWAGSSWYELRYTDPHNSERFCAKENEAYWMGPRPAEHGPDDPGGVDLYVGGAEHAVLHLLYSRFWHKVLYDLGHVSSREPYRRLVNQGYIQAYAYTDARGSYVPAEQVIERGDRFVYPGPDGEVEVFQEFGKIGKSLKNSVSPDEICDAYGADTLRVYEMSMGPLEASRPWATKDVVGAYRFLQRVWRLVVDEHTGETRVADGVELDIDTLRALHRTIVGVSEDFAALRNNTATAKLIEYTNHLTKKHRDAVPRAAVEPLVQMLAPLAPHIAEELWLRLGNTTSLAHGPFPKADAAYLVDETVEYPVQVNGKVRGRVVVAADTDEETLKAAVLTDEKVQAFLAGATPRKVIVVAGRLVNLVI
Method in brief: (§1)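 N-terminal His6-tagged LeuRS expressed in E. coli BL21(DE3), codon-optimized. 50 mM HEPES-KOH pH 8.0, 30 mM MgCl2, 30 mM KCl, 13 μM L-[14C]leucine, 15 μM tRNA (E. coli total; brewer's yeast for human cytoplasmic enzyme), 0.02% BSA, 1 mM DTT, 30 °C. Inhibitor preincubated 20 min, started with 4 mM ATP, TCA-quenched after 7 min, filtered, scintillation counted; four-parameter logistic IC50.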

cytoplasmic LeuRS = assay: Selectivity index, ratio of EC50 for inhibition of cytoplasmic LeuRS in HepG2 cells assessed as reduction in protein synthesis to MIC for Mycobacterium tuberculosis H37Rv; format: toxicity, cell-based; conditions: human, read-out: Selectivity Index
Method in brief: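 Ratio of HepG2 protein-synthesis EC50 to MIC against M. tuberculosis H37Rv.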

[3] = test system: Mycobacterium tuberculosis; assay: Antimicrobial activity against Mycobacterium tuberculosis H37Rv; format: functional
HepG2 = assay: Cytotoxicity against human HepG2 cells assessed as reduction in cell viability after 48 hrs by CellTiter-Glo assay; format: cell-based; conditions: HepG2, 48 h
Method in brief: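 HepG2 cells seeded at 10 000/well in EMEM with 5% FCS and 2 mM glutamine. After 24 h, ten 1:2 serial compound dilutions (0.5% DMSO final) added in duplicate for 48 h. Read-out by CellTiter-Glo luminescence per table footnote; the method text also describes resazurin fluorescence (ex 515/em 590 nm). Sigmoidal variable-slope fit.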

[4] = biological target: T3, Leucine--tRNA ligase, mitochondrial (Homo sapiens, UniProt Q15031); assay: Inhibition of human N-terminal 6His-tagged mitochondrial LeuRS expressed in Escherichia coli BL21(DE3) assessed as L-[14C]leucine incorporation in to Escherichia coli tRNA after 20 mins by liquid scintillation counting analysis; method in brief: as §1
T3 sequence (Q15031 whole entry): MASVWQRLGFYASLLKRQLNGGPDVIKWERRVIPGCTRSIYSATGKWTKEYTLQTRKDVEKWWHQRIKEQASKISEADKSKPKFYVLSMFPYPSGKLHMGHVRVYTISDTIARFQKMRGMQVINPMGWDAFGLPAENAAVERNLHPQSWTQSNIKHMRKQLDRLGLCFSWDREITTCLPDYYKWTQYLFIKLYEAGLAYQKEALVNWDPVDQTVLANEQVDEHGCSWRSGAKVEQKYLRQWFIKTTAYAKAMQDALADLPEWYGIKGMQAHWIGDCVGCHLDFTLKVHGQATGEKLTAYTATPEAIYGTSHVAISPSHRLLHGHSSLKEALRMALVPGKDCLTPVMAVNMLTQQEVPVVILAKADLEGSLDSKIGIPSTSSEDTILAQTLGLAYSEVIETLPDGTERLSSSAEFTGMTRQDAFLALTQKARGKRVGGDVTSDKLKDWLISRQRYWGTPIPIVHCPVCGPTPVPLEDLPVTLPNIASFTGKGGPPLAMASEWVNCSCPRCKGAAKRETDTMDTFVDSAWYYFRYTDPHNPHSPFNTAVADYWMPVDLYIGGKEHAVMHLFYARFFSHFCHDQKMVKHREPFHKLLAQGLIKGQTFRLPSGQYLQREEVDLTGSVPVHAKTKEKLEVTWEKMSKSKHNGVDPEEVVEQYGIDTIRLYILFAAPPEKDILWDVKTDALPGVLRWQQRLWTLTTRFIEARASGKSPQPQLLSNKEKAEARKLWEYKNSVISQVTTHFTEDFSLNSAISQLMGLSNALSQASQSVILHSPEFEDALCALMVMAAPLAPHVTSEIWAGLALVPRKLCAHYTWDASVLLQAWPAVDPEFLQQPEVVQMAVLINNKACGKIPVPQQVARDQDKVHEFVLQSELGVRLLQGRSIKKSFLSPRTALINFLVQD

T1 sequence (Q9P2J5 whole entry): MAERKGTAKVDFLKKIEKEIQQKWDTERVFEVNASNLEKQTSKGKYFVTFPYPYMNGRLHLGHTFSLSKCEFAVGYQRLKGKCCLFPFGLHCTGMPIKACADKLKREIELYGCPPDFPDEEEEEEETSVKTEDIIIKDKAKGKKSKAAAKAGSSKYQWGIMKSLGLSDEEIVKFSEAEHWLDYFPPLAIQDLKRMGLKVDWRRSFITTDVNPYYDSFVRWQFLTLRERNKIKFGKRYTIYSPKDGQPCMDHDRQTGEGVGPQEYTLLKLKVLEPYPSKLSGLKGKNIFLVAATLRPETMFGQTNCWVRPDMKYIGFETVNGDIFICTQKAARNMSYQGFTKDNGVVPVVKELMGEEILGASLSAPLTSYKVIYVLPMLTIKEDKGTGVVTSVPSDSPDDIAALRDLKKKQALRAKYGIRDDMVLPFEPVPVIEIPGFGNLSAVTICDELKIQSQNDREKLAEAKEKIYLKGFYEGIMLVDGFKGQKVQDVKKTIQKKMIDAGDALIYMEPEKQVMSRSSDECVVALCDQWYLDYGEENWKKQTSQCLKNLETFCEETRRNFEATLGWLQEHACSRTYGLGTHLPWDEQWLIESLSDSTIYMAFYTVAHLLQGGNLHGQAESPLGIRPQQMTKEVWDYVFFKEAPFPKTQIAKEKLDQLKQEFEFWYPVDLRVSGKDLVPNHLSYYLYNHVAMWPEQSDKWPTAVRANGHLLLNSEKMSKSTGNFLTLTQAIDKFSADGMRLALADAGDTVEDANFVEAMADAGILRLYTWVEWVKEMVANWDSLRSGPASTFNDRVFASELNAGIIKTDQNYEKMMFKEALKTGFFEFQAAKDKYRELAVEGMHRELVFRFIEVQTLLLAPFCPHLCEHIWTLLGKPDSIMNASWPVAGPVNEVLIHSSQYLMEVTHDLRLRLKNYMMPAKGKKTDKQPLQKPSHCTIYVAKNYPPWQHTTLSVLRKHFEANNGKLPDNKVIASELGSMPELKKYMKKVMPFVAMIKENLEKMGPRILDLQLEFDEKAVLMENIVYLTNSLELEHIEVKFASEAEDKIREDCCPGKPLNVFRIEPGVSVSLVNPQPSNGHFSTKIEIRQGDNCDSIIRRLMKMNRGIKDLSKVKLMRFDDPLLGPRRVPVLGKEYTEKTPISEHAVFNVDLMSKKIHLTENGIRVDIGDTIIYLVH

| SMILES | IC50 (Leucine--tRNA ligase) | MIC [3] | also measured |
| --- | --- | --- | --- |
| NC[C@H]1OB(O)c2c(OCCO)ccc(Br)c21 | 120 nM | 0.08 µM (≈ 0.0242 µg/mL) | EC50 [1]: 116 µM; IC50 [2]: 118 µM; selectivity ratio (cytoplasmic LeuRS): 1450; EC50 (HepG2): 292 µM; IC50 [4]: > 300 µM |
| NCC1OB(O)c2c(OCc3ccccc3)ccc(Cl)c21 (racemic) | 320 nM | 5 µM (≈ 1.52 µg/mL) | – |
| CCOc1cc(Br)c2c(c1)B(O)OC2CN (racemic) | 260 nM | 3.75 µM (≈ 1.07 µg/mL) | – |
| NCC1OB(O)c2cc(OCCO)cc(Br)c21 (racemic) | 890 nM | > 5 µM | – |
| NCC1OB(O)c2c(OCCO)ccc(Cl)c21 (racemic) | 240 nM | 0.63 µM (≈ 0.162 µg/mL) | – |
| CCCOc1cc(Cl)c2c(c1)B(O)OC2CN (racemic) | 250 nM | 1.3 µM (≈ 0.332 µg/mL) | – |
| NC[C@@H]1OB(O)c2c(OCCO)ccc(Cl)c21 | 10000 nM | 5 µM (≈ 1.29 µg/mL) | – |
| NCC1OB(O)c2c(OCC(F)F)ccc(Cl)c21 (racemic) | 290 nM | 0.3 µM (≈ 0.0832 µg/mL) | – |
| CCOc1ccc(F)c2c1B(O)O[C@@H]2CN | – | 0.2 µM (≈ 0.045 µg/mL) | – |
| CCOc1ccc(Cl)c2c1B(O)O[C@@H]2CN | 56 nM | 0.1 µM (≈ 0.0241 µg/mL) | EC50 [1]: 19.6 µM; selectivity ratio (cytoplasmic LeuRS): 196; EC50 (HepG2): 65.8 µM; IC50 [4]: > 300 µM |
| NCC1OB(O)c2c3c(cc(Br)c21)OCCO3 (racemic) | 92 nM | 0.5 µM (≈ 0.15 µg/mL) | – |
| CCCOc1cc(Br)c2c(c1)B(O)OC2CN (racemic) | 370 nM | 0.6 µM (≈ 0.18 µg/mL) | – |
| CCOc1cccc2c1B(O)O[C@@H]2CN | – | 0.6 µM (≈ 0.124 µg/mL) | – |
| NCC1OB(O)c2cc(OCCCO)cc(Cl)c21 (racemic) | 440 nM | > 5 µM | – |
| NCC1OB(O)c2c3c(cc(Cl)c21)OCO3 (racemic) | 250 nM | > 5 µM | – |
| NCC1OB(O)c2c(OCCF)ccc(Cl)c21 (racemic) | 76 nM | 0.2 µM (≈ 0.0519 µg/mL) | – |
| NCC1OB(O)c2c(Oc3ccc(Br)cc3)ccc(Br)c21 (racemic) | 690 nM | > 5 µM | – |
| NCC1OB(O)c2cc(OCCO)cc(Cl)c21 (racemic) | 1110 nM | > 5 µM | – |
| NCC1OB(O)c2cc(OCCCO)cc(Br)c21 (racemic) | 370 nM | > 5 µM | – |
| NCC1OB(O)c2c(Oc3ccccc3)ccc(Cl)c21 (racemic) | 340 nM | 5 µM (≈ 1.45 µg/mL) | – |
